# Measured values as given in PMC4560520 (Drug Design, Development and Therapy, 2015).
# Where two headings read alike, the source gives them in different places.
# What was measured:
# healthy subjects [1] = conditions: febuxostat multiple 80 mg once-daily doses after a high-fat meal; cited from earlier work
# healthy subjects [2] = assay: Multiple ascending dose; type: in vivo, human
# [3] = cited from earlier work; for t1/2: mean ± SD
# healthy subjects [4] = conditions: cited from earlier work
# CYP isoenzymes = conditions: incubated with CYP isoenzymes; preclinical, no reference given; cited from earlier work
# liver microsome = conditions: in vitro liver microsome study; preclinical, no reference given; cited from earlier work
# XO enzyme = conditions: in vitro; ref data on file at LG Life Sciences; cited from earlier work
# dog = conditions: preclinical studies, no reference given; cited from earlier work
# [5] = SAD study incl. food effect: pharmacokinetics of LC350189 in plasma and urine; type: in vivo, human
# XO = XO (Homo sapiens, UniProt P47989); assay: PK/PD relationship, Emax model; type: in vivo
# Chain of XO (P47989 whole entry): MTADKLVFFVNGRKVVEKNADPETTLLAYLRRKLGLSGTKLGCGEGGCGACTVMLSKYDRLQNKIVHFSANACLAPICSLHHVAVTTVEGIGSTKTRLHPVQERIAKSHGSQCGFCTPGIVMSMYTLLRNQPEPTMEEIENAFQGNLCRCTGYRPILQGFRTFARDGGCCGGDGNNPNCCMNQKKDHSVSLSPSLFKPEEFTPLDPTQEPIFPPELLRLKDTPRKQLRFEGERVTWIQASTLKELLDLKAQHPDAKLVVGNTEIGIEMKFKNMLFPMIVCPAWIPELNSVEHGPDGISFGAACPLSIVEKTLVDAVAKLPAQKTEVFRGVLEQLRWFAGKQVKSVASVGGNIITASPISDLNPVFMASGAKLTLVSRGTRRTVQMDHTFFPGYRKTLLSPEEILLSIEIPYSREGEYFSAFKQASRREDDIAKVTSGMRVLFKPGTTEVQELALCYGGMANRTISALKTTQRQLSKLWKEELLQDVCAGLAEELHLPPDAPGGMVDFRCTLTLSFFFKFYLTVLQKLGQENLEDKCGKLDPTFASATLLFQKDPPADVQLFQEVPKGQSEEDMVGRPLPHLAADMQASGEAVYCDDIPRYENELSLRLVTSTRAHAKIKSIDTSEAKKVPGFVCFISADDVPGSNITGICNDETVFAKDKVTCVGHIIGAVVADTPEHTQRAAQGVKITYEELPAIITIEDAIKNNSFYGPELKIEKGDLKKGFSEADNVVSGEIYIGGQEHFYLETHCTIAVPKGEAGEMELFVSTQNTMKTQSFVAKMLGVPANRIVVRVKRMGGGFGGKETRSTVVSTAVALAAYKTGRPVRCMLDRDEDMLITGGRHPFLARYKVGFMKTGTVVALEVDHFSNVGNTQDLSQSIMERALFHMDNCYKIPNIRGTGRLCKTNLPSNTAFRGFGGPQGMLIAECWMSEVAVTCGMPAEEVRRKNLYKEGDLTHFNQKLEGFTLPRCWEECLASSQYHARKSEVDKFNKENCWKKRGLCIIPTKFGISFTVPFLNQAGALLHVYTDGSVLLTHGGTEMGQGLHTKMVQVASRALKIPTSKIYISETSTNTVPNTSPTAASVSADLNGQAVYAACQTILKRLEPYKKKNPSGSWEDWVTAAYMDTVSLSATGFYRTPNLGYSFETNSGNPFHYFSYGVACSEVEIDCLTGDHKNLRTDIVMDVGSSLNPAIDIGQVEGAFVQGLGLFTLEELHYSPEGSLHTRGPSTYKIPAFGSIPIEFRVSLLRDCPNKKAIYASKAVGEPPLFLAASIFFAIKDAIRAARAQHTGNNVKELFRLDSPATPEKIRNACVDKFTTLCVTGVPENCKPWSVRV
# SUA = conditions: in vivo study; ref data on file at LG Life Sciences; cited from earlier work
# healthy subjects [6] = assay: Single ascending dose; type: in vivo, human; conditions: for Change in Cmean,24 of serum uric acid from baseline: Day 1, mean (SD), n=8
# Outline: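 Healthy volunteers got a single oral dose on day 1, fasted, with placebo on day -1 for baseline and standardized meals. Serial blood was taken on days -1 and 1; aliquots were stored at -70°C. Serum uric acid, xanthine and hypoxanthine were measured by a validated assay. Cmean,24 = noncompartmental AUC0–24/24, as % change from baseline. Urinary Ae = urine volume × concentration.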
# rat = conditions: preclinical studies, no reference given; cited from earlier work
# healthy subjects [7] = assay: Safety and tolerability evaluation; type: in vivo, human
# Outline: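 The single-dose part covered 10–600 mg; the multiple-dose part gave 100–800 mg orally once daily for 7 days after an overnight fast, with 8 active subjects per dose group. Adverse events came from a questionnaire or spontaneous reports. Renal toxicity was assessed with a NGAL test.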
# [8] = 200 mg, fed (high-fat diet) vs fasting
smiles,measurement,setting,value
"Cc1nc(-c2ccc(OCC(C)C)c(C#N)c2)sc1C(=O)O [Febuxostat, febuxostat]",Change by food in the percentage decrease in SUA concentration,healthy subjects [1],no clinically significant change
same,Change of AUC by food,healthy subjects [1],slight decrease
same,"Maximum percentage decrease from baseline in Cmean,24 for SUA",healthy subjects [2]; febuxostat group (80 mg once daily for 7 days),58.8%
same,t1/2,[3]; febuxostat 40 mg,10.3 ± 7.4 h
same,t1/2,[3]; febuxostat 70 mg,12.5 ± 7.7 h
same,Tmax,[3]; febuxostat,~ 1 hour
same,"Maximum percentage decrease from baseline in Cmean,24",healthy subjects [4]; febuxostat 40 mg dose group,~ 40%
same,"Maximum percentage decrease from baseline in Cmean,24",healthy subjects [4]; febuxostat 90 mg dose group,60%
same,"Inhibition of the enzyme (XO), Emax",healthy subjects [4]; febuxostat,81.4%
same,"Allergic reaction, subjects",healthy subjects [4]; previous febuxostat multiple-dose study,six out of 118 subjects
CC(C)n1cc(C#N)c2cc(-n3cc(C(=O)O)cn3)ccc21 [LC350189],Metabolic stability,CYP isoenzymes,metabolically stable
same,Metabolic stability,liver microsome,metabolically stable
same,Inhibition of XO enzyme activity,XO enzyme,comparable to febuxostat
same,Dose up to which no significant toxicity was found,dog,200 mg/kg
same,Geometric mean ratio (90% CI) of AUClast with and without food,[5]; 200 mg single dose,0.973 (0.837–1.131)
same,"Geometric mean ratio (90% CI) of Cmax, fed vs fasting",[5]; 200 mg single dose,0.624 (0.485–0.802)
same,Decrease of Cmax by food,[5]; [8],38%
same,Delay of absorption by food,[5]; [8],~ 2 hours
same,Time up to which plasma concentrations were detected,"[5]; SAD low-dose groups (10 mg, 25 mg, 50 mg), LLOQ 5 ng/mL",up to 48 hours
same,half-life,"[5]; male, human, plasma, oral, t1/2, overall, approximate",~10 h
same,"Emax (maximum percentage decrease in Cmean,24 of SUA)","XO; Emax model, day 7, MAD, 95% CI 94.8%–105.4%",100.1%
same,Inhibition of XO activity,"XO; multiple doses at 100 mg, AUC at steady state close to EAUC50",~50%
same,Emax,XO; read-out: Inhibition of XO based on the Emax model,~100%
same,"Change in Cmean,24 of serum uric acid from baseline","healthy subjects [2]; MAD 800 mg once daily for 7 days, fasted, Day 7, mean (SD), n=6",−91.2%
same,Amount of uric acid excreted in the urine relative to baseline,healthy subjects [2]; after multiple administrations,one-third to one-tenth of the baseline level
same,"Maximum percentage decrease from baseline in Cmean,24 for SUA",healthy subjects [2]; after multiple administrations of LC350189,91.2%
same,"Increase of Cmean,24 of xanthine","healthy subjects [2]; after multiple administrations, day 7",three-to eight-fold
same,Reduction of SUA,SUA,sufficiently reduced SUA
same,"Change in Cmean,24 of serum uric acid from baseline","healthy subjects [6]; SAD single oral 200 mg, fasting",−22.9%
same,"Change in Cmean,24 of serum uric acid from baseline","healthy subjects [6]; SAD single oral 600 mg, fasted",−31.7%
same,"Increase of Cmean,24 of xanthine",healthy subjects [6]; after a single dose,two- to seven-fold
same,Dose up to which no significant toxicity was found,rat,12.5 mg/kg
same,Allergic reaction,healthy subjects [7]; SAD and MAD,no allergic reaction
same,Renal toxicity according to the NGAL test,healthy subjects [7]; SAD and MAD,no signals of renal toxicity
same,Tolerability,"healthy subjects [7]; single and multiple oral administrations, dose range 10–800 mg",well tolerated
